According to ChEMBL document CHEMBL1156136, “Hypoxia-activated prodrugs: substituent effects on the properties of nitro seco-1,2,9,9a-tetrahydrocyclopropa[c]benz[e]indol-4-one (nitroCBI) prodrugs of DNA minor groove alkylating agents” (J Med Chem, 2009):
pIC50: −log10 of the molar value. Calls of active or inactive are those of the source. The rule behind the calls is not given here.

Key:
[1] = tested on: HT-29; assay: Cytotoxicity against human HT-29 cells assessed as cell kill in hypoxic condition by clonogenic assay; assay type: functional
How it was run: (§1)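 Clonogenic assay on single-cell suspensions from dissociated HT29 spheroids, about 1 × 10⁶ cells/mL. Drug exposure 4 h at 37 °C under 5% CO2 in O2 or in N2. Colonies grown 14 days, methylene blue stained, >50 cells counted. Surviving fraction = PE(treated)/PE(control); C10 is the concentration giving 10% survival, from the fitted curve.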

[2] = tested on: HT-29; assay: Hypoxic cytotoxicity ratio, IC50 for human HT-29 cells in oxic condition to IC50 for human HT-29 cells in hypoxic condition by clonogenic assay; assay type: functional
[3] = tested on: Mus musculus; assay: Toxicity in mouse at 100 umol/kg, ip; assay type: organism-based; details: in vivo
[4] = tested on: SiHa; assay: Antitumor activity against human SiHa tumor bearing mouse assessed as log reduction of cell kill at 42 umol/kg, iv irradiated 5 mins before 15 Gy dose by cologenic assay; assay type: functional
How it was run: (§2)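 SiHa xenografts grown subcutaneously (10⁷ cultured cells) in female homozygous nude CD1-Foxn1nu/nu mice, randomised at mean tumour diameter 8-10 mm. Single iv tail-vein dose, 42 μmol/kg, in 5% DMSO/20% PEG-400/75% lactate buffer pH 4.0. Given alone or 5 min after 15 Gy irradiation. Tumours excised 18 h later, enzymatically dissociated, clonogenic survivors per gram counted. Groups of 3-5 mice; ANOVA with Holm-Sidak on log data.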

[5] = tested on: SiHa; assay: Antitumor activity against human SiHa tumor bearing mouse assessed as cell kill at 42 umol/kg, iv; assay type: functional; how it was run: as §2
[6] = tested on: SK-OV-3; assay: Cytotoxicity against human SKOV3 cells in oxic condition after 4 hrs by sulforhodamine B assay; assay type: functional, cell-based; details: SK-OV-3, 4 h
How it was run: (§3)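 Log-phase monolayers exposed to drug for 4 h under aerobic (20% O2) or anoxic (<20 ppm O2) conditions, then sulforhodamine B staining 5 days later. IC50 interpolated as concentration lowering cell density to 50% of same-plate controls. HCR = IC50(oxic)/IC50(hypoxic), mean of intraexperiment ratios. A549 P450R line is a stable transfectant with 9-fold higher cytochrome c reduction rate than parent.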

[7] = tested on: SK-OV-3; assay: Cytotoxicity against human SKOV3 cells in hypoxic condition after 4 hrs by sulforhodamine B assay; assay type: functional, cell-based; details: SK-OV-3, 4 h; how it was run: as §3
[8] = tested on: SK-OV-3; assay: Hypoxic cytotoxicity ratio, IC50 for human SKOV3 cells in oxic condition to IC50 for human SKOV3 cells in hypoxic condition; assay type: functional; how it was run: as §3
[9] = tested on: HT-29; assay: Cytotoxicity against human HT-29 cells in oxic condition after 4 hrs by sulforhodamine B assay; assay type: functional, cell-based; details: HT-29, 4 h; how it was run: as §3
[10] = tested on: HT-29; assay: Cytotoxicity against human HT-29 cells in hypoxic condition after 4 hrs by sulforhodamine B assay; assay type: functional, cell-based; details: HT-29, 4 h; how it was run: as §3
[11] = tested on: HT-29; assay: Hypoxic cytotoxicity ratio, IC50 for human HT-29 cells in oxic condition to IC50 for human HT-29 cells in hypoxic condition; assay type: functional; how it was run: as §3
[12] = tested on: HCT-116; assay: Cytotoxicity against human HCT116 cells in oxic condition after 4 hrs by sulforhodamine B assay; assay type: functional, cell-based; details: HCT-116, 4 h; how it was run: as §3
[13] = tested on: HCT-116; assay: Cytotoxicity against human HCT116 cells in hypoxic condition after 4 hrs by sulforhodamine B assay; assay type: functional, cell-based; details: HCT-116, 4 h; how it was run: as §3
[14] = tested on: HCT-116; assay: Hypoxic cytotoxicity ratio, IC50 for human HCT116 cells in oxic condition to IC50 for human HCT116 cells in hypoxic condition; assay type: functional; how it was run: as §3
[15] = tested on: C-33-A; assay: Cytotoxicity against human C33A cells in oxic condition after 4 hrs by sulforhodamine B assay; assay type: functional, cell-based; how it was run: as §3
[16] = tested on: C-33-A; assay: Cytotoxicity against human C33A cells in hypoxic condition after 4 hrs by sulforhodamine B assay; assay type: functional, cell-based; how it was run: as §3
[17] = tested on: C-33-A; assay: Hypoxic cytotoxicity ratio, IC50 for human C33A cells in oxic condition to IC50 for human C33A cells in hypoxic condition; assay type: functional; how it was run: as §3
[18] = tested on: SiHa; assay: Cytotoxicity against human SiHa cells in oxic condition after 4 hrs by sulforhodamine B assay; assay type: functional, cell-based; how it was run: as §3
[19] = tested on: SiHa; assay: Cytotoxicity against human SiHa cells in hypoxic condition after 4 hrs by sulforhodamine B assay; assay type: functional, cell-based; how it was run: as §3
[20] = tested on: SiHa; assay: Hypoxic cytotoxicity ratio, IC50 for human SiHa cells in oxic condition to IC50 for human SiHa cells in hypoxic condition; assay type: functional; how it was run: as §3
[21] = tested on: A549; assay: Cytotoxicity against human A549 cells in oxic condition after 4 hrs by sulforhodamine B assay; assay type: functional, cell-based; details: A549, 4 h; how it was run: as §3
[22] = tested on: A549; assay: Cytotoxicity against human A549 cells in hypoxic condition after 4 hrs by sulforhodamine B assay; assay type: functional, cell-based; details: A549, 4 h; how it was run: as §3
[23] = tested on: A549; assay: Hypoxic cytotoxicity ratio, IC50 for human A549 cells in oxic condition to IC50 for human A549 cells in hypoxic condition; assay type: functional; how it was run: as §3
[24] = tested on: A549; assay: Cytotoxicity against human A549 cells overexpressing human NADPH/cytochrome P450 oxidoreductase in oxic condition after 4 hrs by sulforhodamine B assay; assay type: functional, cell-based; details: A549, 4 h; how it was run: as §3
[25] = tested on: A549; assay: Cytotoxicity against human A549 cells overexpressing human NADPH/cytochrome P450 oxidoreductase in hypoxic condition after 4 hrs by sulforhodamine B assay; assay type: functional, cell-based; details: A549, 4 h; how it was run: as §3
[26] = tested on: A549; assay: Hypoxic cytotoxicity ratio, IC50 for oxic condition to IC50 for hypoxic condition in human A549 cells overexpressing human NADPH/cytochrome P450 oxidoreductase; assay type: functional; how it was run: as §3
[27] = Cytotoxicity against human H1299 cells in oxic condition after 4 hrs by sulforhodamine B assay; assay type: functional, cell-based; details: NCI-H1299, 4 h; how it was run: as §3
[28] = Cytotoxicity against human H1299 cells in hypoxic condition after 4 hrs by sulforhodamine B assay; assay type: functional, cell-based; details: NCI-H1299, 4 h; how it was run: as §3
[29] = Hypoxic cytotoxicity ratio, IC50 for human H1299 cells in oxic condition to IC50 for human H1299 cells in hypoxic condition; assay type: functional, NCI-H1299; how it was run: as §3
[30] = tested on: NCI-H460; assay: Cytotoxicity against human H460 cells in oxic condition after 4 hrs by sulforhodamine B assay; assay type: functional, cell-based; details: NCI-H460, 4 h; how it was run: as §3
[31] = tested on: NCI-H460; assay: Cytotoxicity against human H460 cells in hypoxic condition after 4 hrs by sulforhodamine B assay; assay type: functional, cell-based; details: NCI-H460, 4 h; how it was run: as §3
[32] = tested on: NCI-H460; assay: Hypoxic cytotoxicity ratio, IC50 for human H460 cells in oxic condition to IC50 for human H460 cells in hypoxic condition; assay type: functional; how it was run: as §3
[33] = tested on: PC-3; assay: Cytotoxicity against human PC3 cells in oxic condition after 4 hrs by sulforhodamine B assay; assay type: functional, cell-based; details: PC-3, 4 h; how it was run: as §3
[34] = tested on: PC-3; assay: Cytotoxicity against human PC3 cells in hypoxic condition after 4 hrs by sulforhodamine B assay; assay type: functional, cell-based; details: PC-3, 4 h; how it was run: as §3
[35] = tested on: PC-3; assay: Hypoxic cytotoxicity ratio, IC50 for human PC3 cells in oxic condition to IC50 for human PC3 cells in hypoxic condition; assay type: functional; how it was run: as §3
[36] = tested on: A-375; assay: Cytotoxicity against human A375 cells in oxic condition after 4 hrs by sulforhodamine B assay; assay type: functional, cell-based; details: A-375, 4 h; how it was run: as §3
[37] = tested on: A-375; assay: Cytotoxicity against human A375 cells in hypoxic condition after 4 hrs by sulforhodamine B assay; assay type: functional, cell-based; details: A-375, 4 h; how it was run: as §3
[38] = tested on: A-375; assay: Hypoxic cytotoxicity ratio, IC50 for human A375 cells in oxic condition to IC50 for human A375 cells in hypoxic condition; assay type: functional; how it was run: as §3
[39] = tested on: HT-29; assay: Cytotoxicity against human HT-29 cells assessed as surviving fraction in oxic condition at 30 uM by clonogenic assay; assay type: functional; how it was run: as §1

CN(C)CCOc1ccc2[nH]c(C(=O)N3CC(CCl)c4c3cc([N+](=O)[O-])c3cc(S(N)(=O)=O)ccc43)cc2c1 (centres undefined)
C10 [1]: 0.4 µM | Ratio IC50 [2]: 125 | Activity [3]: Non-toxic | Activity [4]: 2.7 | Activity [5]: inactive | pIC50 [6]: 5.16 | pIC50 [7]: 10.55 | Ratio IC50 [8]: 275 | pIC50 [9]: 5.34 | pIC50 [10]: 10.74 | Ratio IC50 [11]: 330 | pIC50 [12]: 5.77 | pIC50 [13]: 7.82 | Ratio IC50 [14]: 110 | pIC50 [15]: 6.30 | pIC50 [16]: 8.52 | Ratio IC50 [17]: 240 | pIC50 [18]: 5.77 | pIC50 [19]: 7.47 | Ratio IC50 [20]: 71 | pIC50 [21]: 6.02 | pIC50 [22]: 7.46 | Ratio IC50 [23]: 30 | pIC50 [24]: 6.07 | pIC50 [25]: 8.22 | Ratio IC50 [26]: 140 | pIC50 [27]: 5.20 | pIC50 [28]: 6.96 | Ratio IC50 [29]: 180 | pIC50 [30]: 5.42 | pIC50 [31]: 6.96 | Ratio IC50 [32]: 36 | pIC50 [33]: 5.54 | pIC50 [34]: 7.43 | Ratio IC50 [35]: 180 | pIC50 [36]: 5.54 | pIC50 [37]: 6.82 | Ratio IC50 [38]: 19 | Activity [39]: >10%
